Reference: ChEMBL document CHEMBL5303300, “EUbOPEN Chemogenomics Library - Multiplex” (2023)
Where “and” joins values, the source holds several entries; their conditions need not be identical. Equal entries are not always repeated.

System: HEK-293T
Assay: Multiplex assay against HEK293T
Assay type: toxicity, cell-based
Conditions: human, number of replicates 2
Summary of the method: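 At seeding, live cells were stained with Hoechst33342, BioTracker Green Microtubule Cytoskeleton Dye, MitoTracker Red and Annexin V Alexa Fluor 680. After compound addition they were imaged on a CQ1 microscope at 37°C and 5% CO2, and CellPathfinder machine-learning gating sorted them into Hoechst high-intensity objects or normal cells, with normal cells further split into healthy, pyknosed or fragmented nuclei and pyknosed cells into mitotic or apoptotic. Tubulin, mitochondrial-mass and membrane-permeability phenotypes are given as per cents of cells with healthy nuclei.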

[1] = 12 h, 1 µM, compound concentration 1 uM
[2] = 12 h, 10 µM, compound concentration 10 uM
[3] = 24 h, 1 µM, compound concentration 1 uM
[4] = 24 h, 10 µM, compound concentration 10 uM
[5] = 48 h, 1 µM, compound concentration 1 uM
[6] = 48 h, 10 µM, compound concentration 10 uM

Cc1ccc(C(=O)Nc2cc(N3CCN(C)CC3)cc(C(F)(F)F)c2)cc1-n1cc(-c2cnn(C)c2C)nn1.Cl
Population Apoptotic (%) [1]: 57% and 65%
Population Fragmented Nuclei (%) [1]: 4% and 5%
Population Healthy Nuclei (%) [1]: 73% and 76%
Population Hoechst High Intensity Objects (%) [1]: 11% and 9%
Population Membrane Permeable-Phenotype (%) [1]: 5% and 4%
Population Mitochondria Different-Phenotype (%) [1]: 26% and 20%
Population Mitotic Cells (%) [1]: 42% and 35%
Population Normal (%) [1]: 88% and 90%
Population Pyknosed Nuclei (%) [1]: 22% and 17%
Population Tubulin-Different-Phenotype (%) [1]: 74% and 71%
Total Cell Count [1]: 510 and 505
Population Apoptotic (%) [2]: 61% and 68%
Population Fragmented Nuclei (%) [2]: 2% and 3%
Population Healthy Nuclei (%) [2]: 81% and 82%
Population Hoechst High Intensity Objects (%) [2]: 4% and 5%
Population Membrane Permeable-Phenotype (%) [2]: 8% and 12%
Population Mitochondria Different-Phenotype (%) [2]: 25% and 17%
Population Mitotic Cells (%) [2]: 38% and 31%
Population Normal (%) [2]: 95% and 94%
Population Pyknosed Nuclei (%) [2]: 16% and 14%
Population Tubulin-Different-Phenotype (%) [2]: 88% and 86%
Total Cell Count [2]: 680 and 697
Population Apoptotic (%) [3]: 70% and 51%
Population Fragmented Nuclei (%) [3]: 8% and 10%
Population Healthy Nuclei (%) [3]: 77% and 76%
Population Hoechst High Intensity Objects (%) [3]: 10%
Population Membrane Permeable-Phenotype (%) [3]: 3% and 2%
Population Mitochondria Different-Phenotype (%) [3]: 16% and 9%
Population Mitotic Cells (%) [3]: 29% and 48%
Population Normal (%) [3]: 89%
Population Pyknosed Nuclei (%) [3]: 14% and 12%
Population Tubulin-Different-Phenotype (%) [3]: 57% and 53%
Total Cell Count [3]: 759 and 691
Population Apoptotic (%) [4]: 56% and 59%
Population Fragmented Nuclei (%) [4]: 2% and 4%
Population Healthy Nuclei (%) [4]: 83%
Population Hoechst High Intensity Objects (%) [4]: 6% and 9%
Population Membrane Permeable-Phenotype (%) [4]: 8% and 11%
Population Mitochondria Different-Phenotype (%) [4]: 25% and 22%
Population Mitotic Cells (%) [4]: 43% and 40%
Population Normal (%) [4]: 93% and 90%
Population Pyknosed Nuclei (%) [4]: 13% and 12%
Population Tubulin-Different-Phenotype (%) [4]: 88% and 85%
Total Cell Count [4]: 748 and 730
Population Apoptotic (%) [5]: 35% and 32%
Population Fragmented Nuclei (%) [5]: 13% and 11%
Population Healthy Nuclei (%) [5]: 81% and 84%
Population Hoechst High Intensity Objects (%) [5]: 10%
Population Membrane Permeable-Phenotype (%) [5]: 9% and 6%
Population Mitochondria Different-Phenotype (%) [5]: 1%
Population Mitotic Cells (%) [5]: 64% and 67%
Population Normal (%) [5]: 89%
Population Pyknosed Nuclei (%) [5]: 5% and 4%
Population Tubulin-Different-Phenotype (%) [5]: 23% and 35%
Total Cell Count [5]: 1722 and 1279
Population Apoptotic (%) [6]: 37% and 52%
Population Fragmented Nuclei (%) [6]: 8%
Population Healthy Nuclei (%) [6]: 83% and 86%
Population Hoechst High Intensity Objects (%) [6]: 5% and 8%
Population Membrane Permeable-Phenotype (%) [6]: 15% and 14%
Population Mitochondria Different-Phenotype (%) [6]: 8%
Population Mitotic Cells (%) [6]: 62% and 47%
Population Normal (%) [6]: 94% and 91%
Population Pyknosed Nuclei (%) [6]: 7% and 5%
Population Tubulin-Different-Phenotype (%) [6]: 79%
Total Cell Count [6]: 1207 and 1093
